According to ChEMBL document CHEMBL1157638, “Fluorescent epigenetic small molecule induces expression of the tumor suppressor ras-association domain family 1A and inhibits human prostate xenograft” (J Med Chem, 2010):

Legend:
Format in all cases: functional
[1] = tested on: TK-10; experiment: Growth inhibition of human TK10 cells
[2] = tested on: OVCAR-3; experiment: Growth inhibition of human OVCAR-3 cells assessed as cell growth at 10 nM relative to untreated control; settings: read-out: Activity
[3] = tested on: A498; experiment: Growth inhibition of human A498 cells
[4] = tested on: CAKI-1; experiment: Growth inhibition of human Caki1 cells assessed as cell growth at 10 uM relative to untreated control; settings: read-out: Activity
Summary of the method: (§1)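 Run externally at the National Cancer Institute as a 59-cell-line panel screen, with concentrations up to 100 μM. Growth was scored relative to control, where negative growth or total cell kill was possible. Data are in the Supporting Information.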

[5] = tested on: MOLT-4; experiment: Growth inhibition of human MOLT4 cells assessed as cell growth at 1 nM relative to untreated control; settings: read-out: Activity
[6] = tested on: SW-620; experiment: Growth inhibition of human SW620 cells assessed as cell growth at 1 uM relative to untreated control; settings: read-out: Activity
[7] = tested on: NCI-H460; experiment: Growth inhibition of human NCI-H460 cells assessed as cell growth at 1 nM relative to untreated control; settings: read-out: Activity
[8] = tested on: CAKI-1; experiment: Growth inhibition of human Caki1 cells assessed as cell growth at 1 nM relative to untreated control; settings: read-out: Activity; summary of the method: as §1
[9] = tested on: EKVX; experiment: Growth inhibition of human EKVX cells assessed as cell growth at 10 nM relative to untreated control; settings: read-out: Activity; summary of the method: as §1
[10] = tested on: M14; experiment: Growth inhibition of human M14 cells assessed as cell growth at 10 uM relative to untreated control; settings: read-out: Activity
[11] = tested on: SK-MEL-2; experiment: Growth inhibition of human SK-MEL-2 cells
[12] = tested on: HCT-15; experiment: Growth inhibition of human HCT15 cells assessed as cell growth at 100 nM relative to untreated control; settings: read-out: Activity; summary of the method: as §1
[13] = tested on: NCI-H322M; experiment: Growth inhibition of human NCI-H322M cells assessed as cell growth at 1 nM relative to untreated control; settings: read-out: Activity
[14] = tested on: SR; experiment: Growth inhibition of human SR cells assessed as cell growth at 1 nM relative to untreated control; settings: read-out: Activity
[15] = tested on: SN12C; experiment: Growth inhibition of human SN12C cells assessed as cell growth at 100 nM relative to untreated control; settings: read-out: Activity
[16] = Growth inhibition of human Hs 578T cells assessed as cell growth at 1 uM relative to untreated control; settings: read-out: Activity
[17] = tested on: M14; experiment: Growth inhibition of human M14 cells assessed as cell growth at 1 uM relative to untreated control; settings: read-out: Activity
[18] = tested on: 786-0; experiment: Growth inhibition of human 786-0 cells assessed as cell growth at 1 uM relative to untreated control; settings: read-out: Activity
[19] = tested on: A549; experiment: Growth inhibition of human A549 cells
[20] = tested on: NCI-H322M; experiment: Growth inhibition of human NCI-H322M cells
[21] = tested on: SK-MEL-5; experiment: Growth inhibition of human SK-MEL-5 cells assessed as cell growth at 100 nM relative to untreated control; settings: read-out: Activity
[22] = tested on: OVCAR-8; experiment: Growth inhibition of human OVCAR8 cells assessed as cell growth at 10 nM relative to untreated control; settings: read-out: Activity
[23] = tested on: A549; experiment: Growth inhibition of human A549 cells assessed as cell growth at 10 nM relative to untreated control; settings: read-out: Activity
[24] = tested on: KM12; experiment: Growth inhibition of human KM12 cells assessed as cell growth at 100 nM relative to untreated control; settings: read-out: Activity
[25] = tested on: LOX IMVI; experiment: Growth inhibition of human LOXIMVI cells assessed as cell growth at 10 nM relative to untreated control; settings: read-out: Activity
[26] = tested on: A549; experiment: Growth inhibition of human A549 cells assessed as cell growth at 1 uM relative to untreated control; settings: read-out: Activity
[27] = tested on: COLO 205; experiment: Growth inhibition of human COLO205 cells assessed as cell growth at 10 uM relative to untreated control; settings: read-out: Activity; summary of the method: as §1
[28] = tested on: SK-MEL-28; experiment: Growth inhibition of human SK-MEL-28 cells assessed as cell growth at 10 uM relative to untreated control; settings: read-out: Activity
[29] = tested on: NCI-H23; experiment: Growth inhibition of human NCI-H23 cells assessed as cell growth at 1 uM relative to untreated control; settings: read-out: Activity
[30] = tested on: K562; experiment: Growth inhibition of human K562 cells assessed as cell growth at 10 nM relative to untreated control; settings: read-out: Activity
[31] = tested on: MOLT-4; experiment: Growth inhibition of human MOLT4 cells assessed as cell growth at 1 uM relative to untreated control; settings: read-out: Activity
[32] = tested on: BT-549; experiment: Growth inhibition of human BT549 cells assessed as cell growth at 1 nM relative to untreated control; settings: read-out: Activity
[33] = tested on: SK-OV-3; experiment: Growth inhibition of human SKOV3 cells assessed as cell growth at 10 uM relative to untreated control; settings: read-out: Activity
[34] = tested on: M14; experiment: Growth inhibition of human M14 cells assessed as cell growth at 100 nM relative to untreated control; settings: read-out: Activity
[35] = tested on: RXF 393; experiment: Growth inhibition of human RXF393 cells assessed as cell growth at 10 uM relative to untreated control; settings: read-out: Activity
[36] = tested on: SK-MEL-2; experiment: Growth inhibition of human SK-MEL-2 cells assessed as cell growth at 100 nM relative to untreated control; settings: read-out: Activity
[37] = tested on: PC-3; experiment: Growth inhibition of human PC3 cells assessed as cell growth at 100 nM relative to untreated control; settings: read-out: Activity
[38] = tested on: MOLT-4; experiment: Growth inhibition of human MOLT4 cells
[39] = tested on: NCI-H460; experiment: Growth inhibition of human NCI-H460 cells assessed as cell growth at 1 uM relative to untreated control; settings: read-out: Activity
[40] = tested on: NCI-H522; experiment: Growth inhibition of human NCI-H522 cells assessed as cell growth at 100 nM relative to untreated control; settings: read-out: Activity
[41] = tested on: SR; experiment: Growth inhibition of human SR cells assessed as cell growth at 10 uM relative to untreated control; settings: read-out: Activity
[42] = tested on: LOX IMVI; experiment: Growth inhibition of human LOXIMVI cells assessed as cell growth at 1 nM relative to untreated control; settings: read-out: Activity
[43] = tested on: DU-145; experiment: Growth inhibition of human DU145 cells assessed as cell growth at 10 nM relative to untreated control; settings: read-out: Activity; summary of the method: as §1
[44] = tested on: OVCAR-5; experiment: Growth inhibition of human OVCAR5 cells assessed as cell growth at 1 nM relative to untreated control; settings: read-out: Activity
[45] = tested on: HT-29; experiment: Growth inhibition of human HT-29 cells assessed as cell growth at 1 nM relative to untreated control; settings: read-out: Activity
[46] = tested on: DU-145; experiment: Growth inhibition of human DU145 cells assessed as cell growth at 100 nM relative to untreated control; settings: read-out: Activity; summary of the method: as §1
[47] = tested on: UACC-62; experiment: Growth inhibition of human UACC62 cells assessed as cell growth at 1 uM relative to untreated control; settings: read-out: Activity
[48] = tested on: UACC-257; experiment: Growth inhibition of human UACC257 cells assessed as cell growth at 1 nM relative to untreated control; settings: read-out: Activity
[49] = tested on: OVCAR-5; experiment: Growth inhibition of human OVCAR5 cells assessed as cell growth at 10 nM relative to untreated control; settings: read-out: Activity
[50] = read-out: LC50 (the source's name)

## COc1ccc2c(c1)[nH]c1c(C)c(OS(=O)(=O)c3cccc4c(N(C)C)cccc34)ccc12
[1]
  GI50: 9.19 µM
  TGI: > 100 µM
[1]; [50]
  CC50: > 100 µM
[2]
  growth at 0.01 µM: 100%
[3]
  GI50: 22.4 µM
  TGI: 60.2 µM
[3]; [50]
  CC50: > 100 µM
[4]
  growth at 10 µM: 26%
[5]
  growth at 0.001 µM: 103%
[6]
  growth at 1 µM: 24%
[7]
  growth at 0.001 µM: 102%
[8]
  growth at 0.001 µM: 98%
[9]
  growth at 0.01 µM: 96%
[10]
  growth at 10 µM: 17%
[11]
  GI50: 10 µM
  TGI: > 100 µM
[11]; [50]
  CC50: > 100 µM
[12]
  growth at 0.1 µM: 92%
[13]
  growth at 0.001 µM: 98%
[14]
  growth at 0.001 µM: 102%
[15]
  growth at 0.1 µM: 97%
[16]
  growth at 1 µM: 20%
[17]
  growth at 1 µM: 29%
[18]
  growth at 1 µM: 30%
[19]
  GI50: 4.98 µM
  TGI: > 100 µM
[19]; [50]
  CC50: > 100 µM
[20]
  GI50: 12.8 µM
  TGI: > 100 µM
[20]; [50]
  CC50: > 100 µM
[21]
  growth at 0.1 µM: 91%
[22]
  growth at 0.01 µM: 103%
[23]
  growth at 0.01 µM: 97%
[24]
  growth at 0.1 µM: 97%
[25]
  growth at 0.01 µM: 92%
[26]
  growth at 1 µM: 31%
[27]
  growth at 10 µM: 1%
[28]
  growth at 10 µM: 19%
[29]
  growth at 1 µM: 30%
[30]
  growth at 0.01 µM: 98%
[31]
  growth at 1 µM: 20%
[32]
  growth at 0.001 µM: 100%
[33]
  growth at 10 µM: 34%
[34]
  growth at 0.1 µM: 100%
[35]
  growth at 10 µM: -32%
[36]
  growth at 0.1 µM: 115%
[37]
  growth at 0.1 µM: 96%
[38]
  GI50: 4.19 µM
  TGI: > 100 µM
[38]; [50]
  CC50: > 100 µM
[39]
  growth at 1 µM: 9%
[40]
  growth at 0.1 µM: 100%
[41]
  growth at 10 µM: 7%
[42]
  growth at 0.001 µM: 95%
[43]
  growth at 0.01 µM: 107%
[44]
  growth at 0.001 µM: 107%
[45]
  growth at 0.001 µM: 98%
[46]
  growth at 0.1 µM: 103%
[47]
  growth at 1 µM: 28%
[48]
  growth at 0.001 µM: 100%
[49]
  growth at 0.01 µM: 106%
